# Measurements from ChEMBL document CHEMBL1671826, “Effect of Inhibiting Histone Deacetylase with Short-Chain Carboxylic Acids and Their Hydroxamic Acid Analogs on Vertebrate Development and Neuronal Chromatin” (ACS Med Chem Lett, 2011).
# Calls of active or inactive are those of the source. No cut-off for these calls is given here.
# Tests used:
# Histone deacetylase 5 = Histone deacetylase 5 (Homo sapiens, UniProt Q9UQL6); assay: Inhibition of human recombinant HDAC5
# Outline: (§1)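 Recombinant HDAC isoforms incubated with acetyl-lysine tripeptide–AMC substrate (mimics histone H4 K12), or trifluoroacetyl-lysine-AMC for class IIa enzymes, each substrate at its Km; trypsin cleavage of deacetylated product releases fluorescent AMC. IC50 from two experiments in duplicate, mean ± SD.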
# [1] = biological target: T1, Protein deacetylase HDAC6 (Mus musculus) (UniProt Q9Z2V5); assay: Inhibition of HDAC6 in mouse primary forebrain neurons assessed as acetylation of tubulin at 92.5 uM after 24 hrs by immunofluorescence assay
# T1 sequence (whole entry): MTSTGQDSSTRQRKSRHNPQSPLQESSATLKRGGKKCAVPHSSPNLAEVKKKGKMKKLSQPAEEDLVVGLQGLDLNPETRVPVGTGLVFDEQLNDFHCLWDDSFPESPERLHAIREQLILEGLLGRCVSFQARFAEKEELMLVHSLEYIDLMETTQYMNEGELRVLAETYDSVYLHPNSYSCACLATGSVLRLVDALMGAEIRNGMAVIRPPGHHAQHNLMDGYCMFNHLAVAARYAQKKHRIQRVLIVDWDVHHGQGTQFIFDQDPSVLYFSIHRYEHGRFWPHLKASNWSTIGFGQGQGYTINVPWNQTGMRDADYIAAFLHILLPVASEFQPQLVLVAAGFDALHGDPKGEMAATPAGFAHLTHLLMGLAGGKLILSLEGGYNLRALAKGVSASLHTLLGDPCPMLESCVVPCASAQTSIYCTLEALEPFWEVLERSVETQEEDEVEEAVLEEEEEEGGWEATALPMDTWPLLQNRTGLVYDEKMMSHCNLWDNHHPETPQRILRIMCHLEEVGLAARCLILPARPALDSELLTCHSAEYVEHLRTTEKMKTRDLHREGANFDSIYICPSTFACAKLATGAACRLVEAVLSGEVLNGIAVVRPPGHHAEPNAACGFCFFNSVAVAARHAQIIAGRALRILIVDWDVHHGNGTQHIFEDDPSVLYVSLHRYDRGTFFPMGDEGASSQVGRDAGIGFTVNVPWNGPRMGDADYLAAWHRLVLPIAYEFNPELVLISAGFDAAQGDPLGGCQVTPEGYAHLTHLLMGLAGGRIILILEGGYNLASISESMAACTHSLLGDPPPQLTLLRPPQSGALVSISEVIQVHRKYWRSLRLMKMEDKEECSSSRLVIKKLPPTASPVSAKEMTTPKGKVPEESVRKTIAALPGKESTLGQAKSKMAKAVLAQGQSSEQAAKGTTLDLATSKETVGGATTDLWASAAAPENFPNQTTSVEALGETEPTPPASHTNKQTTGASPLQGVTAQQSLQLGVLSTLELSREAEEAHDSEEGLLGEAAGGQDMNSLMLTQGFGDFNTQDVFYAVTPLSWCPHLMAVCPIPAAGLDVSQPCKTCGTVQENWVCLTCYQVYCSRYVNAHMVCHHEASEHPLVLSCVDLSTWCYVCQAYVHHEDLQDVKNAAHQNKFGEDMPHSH
# Outline: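 Primary mouse forebrain cultures treated 24 h at a single concentration; tubulin acetylation measured by immunofluorescence.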
# Histone deacetylase 8 = biological target: T2, Histone deacetylase 8 (Homo sapiens, UniProt Q9BY41); assay: Inhibition of human recombinant HDAC8; outline: as §1
# T2 sequence (Q9BY41 whole entry): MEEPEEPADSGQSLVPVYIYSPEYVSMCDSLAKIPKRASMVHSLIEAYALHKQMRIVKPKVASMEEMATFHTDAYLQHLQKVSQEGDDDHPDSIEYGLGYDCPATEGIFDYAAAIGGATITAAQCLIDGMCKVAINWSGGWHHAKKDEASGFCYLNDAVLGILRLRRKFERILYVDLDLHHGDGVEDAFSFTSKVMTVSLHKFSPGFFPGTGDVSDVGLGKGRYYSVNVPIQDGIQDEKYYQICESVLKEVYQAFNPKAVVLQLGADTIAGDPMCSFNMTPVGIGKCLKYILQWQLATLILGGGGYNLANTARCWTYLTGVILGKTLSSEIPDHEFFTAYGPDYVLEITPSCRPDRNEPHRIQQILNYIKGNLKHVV
# Histone deacetylase 9 = Histone deacetylase 9 (Homo sapiens, UniProt Q9UKV0); assay: Inhibition of human recombinant HDAC9; outline: as §1
# Mus musculus = species: Mus musculus; assay: Inhibition of HDAC in mouse primary forebrain neurons assessed as acetylation of histone H3 lysine 9 at 92.5 uM after 24 hrs by immunofluorescence assay
# Histone deacetylase 4 = Histone deacetylase 4 (Homo sapiens, UniProt P56524); assay: Inhibition of human recombinant HDAC4; outline: as §1
# Histone deacetylase 7 = biological target: T3, Histone deacetylase 7 (Homo sapiens, UniProt Q8WUI4); assay: Inhibition of human recombinant HDAC7
# T3 sequence (Q8WUI4 whole entry): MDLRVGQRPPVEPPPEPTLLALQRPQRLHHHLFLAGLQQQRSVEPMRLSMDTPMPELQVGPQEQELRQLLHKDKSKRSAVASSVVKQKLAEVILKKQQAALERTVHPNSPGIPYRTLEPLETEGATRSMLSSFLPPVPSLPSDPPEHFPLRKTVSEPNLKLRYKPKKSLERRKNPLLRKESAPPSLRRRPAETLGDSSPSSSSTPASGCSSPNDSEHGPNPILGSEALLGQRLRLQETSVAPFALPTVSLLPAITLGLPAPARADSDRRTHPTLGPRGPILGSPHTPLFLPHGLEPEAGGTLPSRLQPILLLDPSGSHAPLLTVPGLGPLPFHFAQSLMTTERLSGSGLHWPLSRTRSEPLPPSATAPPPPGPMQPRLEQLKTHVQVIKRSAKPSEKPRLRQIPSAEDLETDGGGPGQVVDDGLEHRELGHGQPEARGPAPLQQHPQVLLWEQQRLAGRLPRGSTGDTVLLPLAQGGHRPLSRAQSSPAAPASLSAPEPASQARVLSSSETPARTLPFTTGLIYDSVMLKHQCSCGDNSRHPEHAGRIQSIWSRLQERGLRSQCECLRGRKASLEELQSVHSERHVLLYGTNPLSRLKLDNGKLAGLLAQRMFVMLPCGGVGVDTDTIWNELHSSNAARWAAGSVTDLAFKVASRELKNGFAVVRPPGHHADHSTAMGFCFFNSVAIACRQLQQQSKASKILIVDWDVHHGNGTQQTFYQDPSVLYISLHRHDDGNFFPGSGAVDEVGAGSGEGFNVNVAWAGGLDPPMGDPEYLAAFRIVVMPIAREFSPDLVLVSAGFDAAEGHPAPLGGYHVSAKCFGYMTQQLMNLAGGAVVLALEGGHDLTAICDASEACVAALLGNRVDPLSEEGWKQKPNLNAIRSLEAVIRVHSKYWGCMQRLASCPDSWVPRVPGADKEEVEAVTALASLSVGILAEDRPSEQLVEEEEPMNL
# [2] = biological target: T4, Protein deacetylase HDAC6 (Homo sapiens) (UniProt Q9UBN7); assay: Inhibition of HDAC6 in human HeLa cells assessed as acetylation of tubulin after 24 hrs by immunofluorescence assay; type: cell-based
# T4 sequence (whole entry): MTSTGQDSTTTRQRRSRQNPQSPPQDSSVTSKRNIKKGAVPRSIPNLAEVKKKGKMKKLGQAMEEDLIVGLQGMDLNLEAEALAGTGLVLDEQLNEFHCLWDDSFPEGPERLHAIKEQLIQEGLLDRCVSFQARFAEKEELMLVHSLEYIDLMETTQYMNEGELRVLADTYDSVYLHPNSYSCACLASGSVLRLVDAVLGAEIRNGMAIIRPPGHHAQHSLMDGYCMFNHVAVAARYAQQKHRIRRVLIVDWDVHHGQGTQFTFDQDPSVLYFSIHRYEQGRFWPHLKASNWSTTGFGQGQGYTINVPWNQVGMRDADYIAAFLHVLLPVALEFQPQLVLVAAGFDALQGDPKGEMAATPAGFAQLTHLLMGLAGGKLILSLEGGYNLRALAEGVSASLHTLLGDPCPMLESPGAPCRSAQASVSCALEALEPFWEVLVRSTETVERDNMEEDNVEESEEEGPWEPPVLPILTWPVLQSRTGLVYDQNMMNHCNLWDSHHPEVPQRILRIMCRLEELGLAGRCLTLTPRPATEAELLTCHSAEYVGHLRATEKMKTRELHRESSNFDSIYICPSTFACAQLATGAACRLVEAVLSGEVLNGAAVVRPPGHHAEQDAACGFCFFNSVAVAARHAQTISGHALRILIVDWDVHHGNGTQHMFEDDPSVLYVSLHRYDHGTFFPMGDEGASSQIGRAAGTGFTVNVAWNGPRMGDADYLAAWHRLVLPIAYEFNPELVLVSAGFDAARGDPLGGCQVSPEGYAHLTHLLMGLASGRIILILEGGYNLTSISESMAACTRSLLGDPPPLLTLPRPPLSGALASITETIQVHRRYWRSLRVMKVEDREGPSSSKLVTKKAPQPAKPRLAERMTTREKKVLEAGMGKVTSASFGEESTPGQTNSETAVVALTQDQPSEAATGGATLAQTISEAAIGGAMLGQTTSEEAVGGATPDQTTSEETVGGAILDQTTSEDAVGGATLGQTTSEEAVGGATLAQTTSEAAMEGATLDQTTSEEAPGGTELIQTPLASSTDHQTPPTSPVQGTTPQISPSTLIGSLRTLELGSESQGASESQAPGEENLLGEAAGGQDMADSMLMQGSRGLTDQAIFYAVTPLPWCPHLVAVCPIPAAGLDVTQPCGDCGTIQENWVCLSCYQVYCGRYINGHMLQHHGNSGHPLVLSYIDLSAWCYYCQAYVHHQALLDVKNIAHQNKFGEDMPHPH
# Outline: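 HeLa cells treated 24 h at the indicated doses; tubulin acetylation quantified by immunofluorescence.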
# Histone deacetylase 2 = Histone deacetylase 2 (Homo sapiens, UniProt Q92769); assay: Inhibition of human recombinant HDAC2; outline: as §1
# Histone deacetylase 1 = Histone deacetylase 1 (Homo sapiens, UniProt Q13547); assay: Inhibition of human recombinant HDAC1; outline: as §1
# Histone deacetylase 3 = Histone deacetylase 3 (Homo sapiens, UniProt O15379); assay: Inhibition of human recombinant HDAC3; outline: as §1
# [3] = biological target: T5, Protein deacetylase HDAC6 (Homo sapiens, UniProt Q9UBN7); assay: Inhibition of human recombinant HDAC6; outline: as §1
# T5 sequence (Q9UBN7 whole entry): T4 sequence (whole entry)
# Xenopus laevis [4] = species: Xenopus laevis; assay: Induction of histone H3 acetylation in frog embryos at 2 mM after 2 hrs Western blotting
# Outline: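 Frog embryos treated from completion of neurulation (stage 18) into tailbud stages for 2 h at the indicated concentrations; histone acetylation read by Western blot.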
# Xenopus laevis [5] = species: Xenopus laevis; assay: Induction of developmental deffects in frog embryos assessed as heart looping and pigment deffects at 2 mM after 18 hrs; type: organism-based; conditions: in vivo, 2000 µM
# Outline: (§2)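 Xenopus laevis embryos exposed in the whole-organism development assay at 2 mM and scored morphologically for loss of anterior structures, shortened anterior–posterior axis, and heart looping and pigment defects; compared with untreated embryos.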
# Xenopus laevis [6] = species: Xenopus laevis; assay: Induction of developmental deffects in frog embryos assessed as loss of anterior structures at 2 mM after 18 hrs; type: organism-based; conditions: in vivo, 2000 µM; outline: as §2
# Xenopus laevis [7] = species: Xenopus laevis; assay: Induction of tubulin acetylation in frog embryos at 2 mM after 18 hrs Western blotting
# Outline: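 Frog embryos treated from stage 18 (end of neurulation) through tailbud stages (32) for 18 h at the indicated concentrations; acetylated tubulin detected by Western blot.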
# Xenopus laevis [8] = species: Xenopus laevis; assay: Induction of developmental deffects in frog embryos assessed as shortening of anterior-posterior axis at 2 mM after 18 hrs; type: organism-based; conditions: in vivo, 2000 µM; outline: as §2
# Sequence of Histone deacetylase 9 (Q9UKV0 whole entry): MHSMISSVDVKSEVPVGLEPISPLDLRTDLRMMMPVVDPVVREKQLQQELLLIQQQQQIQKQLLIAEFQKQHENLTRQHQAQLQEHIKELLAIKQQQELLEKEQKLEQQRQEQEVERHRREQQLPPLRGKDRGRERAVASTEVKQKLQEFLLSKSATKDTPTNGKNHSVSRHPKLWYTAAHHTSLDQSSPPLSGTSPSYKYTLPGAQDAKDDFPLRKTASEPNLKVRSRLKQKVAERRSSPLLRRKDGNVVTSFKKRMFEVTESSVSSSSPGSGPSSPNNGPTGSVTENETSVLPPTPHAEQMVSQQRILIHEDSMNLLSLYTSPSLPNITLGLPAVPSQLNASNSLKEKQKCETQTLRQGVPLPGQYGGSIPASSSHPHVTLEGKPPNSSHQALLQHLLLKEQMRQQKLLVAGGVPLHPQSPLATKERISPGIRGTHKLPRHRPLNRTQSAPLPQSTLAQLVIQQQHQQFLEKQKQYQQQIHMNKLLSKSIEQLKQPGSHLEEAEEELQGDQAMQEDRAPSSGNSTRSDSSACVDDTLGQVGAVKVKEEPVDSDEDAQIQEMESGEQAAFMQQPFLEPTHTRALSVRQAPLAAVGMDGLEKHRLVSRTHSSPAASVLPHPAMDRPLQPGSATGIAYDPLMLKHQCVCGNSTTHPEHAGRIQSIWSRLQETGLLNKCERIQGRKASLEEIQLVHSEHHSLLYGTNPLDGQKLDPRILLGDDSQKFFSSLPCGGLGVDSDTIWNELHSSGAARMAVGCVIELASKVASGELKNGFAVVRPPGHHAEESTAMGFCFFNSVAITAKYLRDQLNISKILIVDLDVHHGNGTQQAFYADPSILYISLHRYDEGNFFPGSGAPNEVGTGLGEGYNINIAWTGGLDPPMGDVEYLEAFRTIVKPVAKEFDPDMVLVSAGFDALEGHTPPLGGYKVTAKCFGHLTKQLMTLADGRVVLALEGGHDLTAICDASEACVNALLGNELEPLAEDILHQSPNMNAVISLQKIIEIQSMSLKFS
# Sequence of Histone deacetylase 2 (Q92769 whole entry): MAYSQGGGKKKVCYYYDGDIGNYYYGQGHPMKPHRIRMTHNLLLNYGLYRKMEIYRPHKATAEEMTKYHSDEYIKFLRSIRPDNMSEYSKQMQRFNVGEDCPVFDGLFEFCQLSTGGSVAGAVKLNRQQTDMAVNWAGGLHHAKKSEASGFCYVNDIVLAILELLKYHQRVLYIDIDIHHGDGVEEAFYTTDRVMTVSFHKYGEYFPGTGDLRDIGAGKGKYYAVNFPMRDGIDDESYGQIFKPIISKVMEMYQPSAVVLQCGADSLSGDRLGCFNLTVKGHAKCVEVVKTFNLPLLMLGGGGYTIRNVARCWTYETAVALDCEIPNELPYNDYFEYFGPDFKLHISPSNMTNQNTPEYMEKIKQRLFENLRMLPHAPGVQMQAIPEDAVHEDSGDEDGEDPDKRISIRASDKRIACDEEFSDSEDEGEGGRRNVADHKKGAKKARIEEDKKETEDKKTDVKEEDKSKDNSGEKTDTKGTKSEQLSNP
# Sequence of Histone deacetylase 5 (Q9UQL6 whole entry, canonical isoform): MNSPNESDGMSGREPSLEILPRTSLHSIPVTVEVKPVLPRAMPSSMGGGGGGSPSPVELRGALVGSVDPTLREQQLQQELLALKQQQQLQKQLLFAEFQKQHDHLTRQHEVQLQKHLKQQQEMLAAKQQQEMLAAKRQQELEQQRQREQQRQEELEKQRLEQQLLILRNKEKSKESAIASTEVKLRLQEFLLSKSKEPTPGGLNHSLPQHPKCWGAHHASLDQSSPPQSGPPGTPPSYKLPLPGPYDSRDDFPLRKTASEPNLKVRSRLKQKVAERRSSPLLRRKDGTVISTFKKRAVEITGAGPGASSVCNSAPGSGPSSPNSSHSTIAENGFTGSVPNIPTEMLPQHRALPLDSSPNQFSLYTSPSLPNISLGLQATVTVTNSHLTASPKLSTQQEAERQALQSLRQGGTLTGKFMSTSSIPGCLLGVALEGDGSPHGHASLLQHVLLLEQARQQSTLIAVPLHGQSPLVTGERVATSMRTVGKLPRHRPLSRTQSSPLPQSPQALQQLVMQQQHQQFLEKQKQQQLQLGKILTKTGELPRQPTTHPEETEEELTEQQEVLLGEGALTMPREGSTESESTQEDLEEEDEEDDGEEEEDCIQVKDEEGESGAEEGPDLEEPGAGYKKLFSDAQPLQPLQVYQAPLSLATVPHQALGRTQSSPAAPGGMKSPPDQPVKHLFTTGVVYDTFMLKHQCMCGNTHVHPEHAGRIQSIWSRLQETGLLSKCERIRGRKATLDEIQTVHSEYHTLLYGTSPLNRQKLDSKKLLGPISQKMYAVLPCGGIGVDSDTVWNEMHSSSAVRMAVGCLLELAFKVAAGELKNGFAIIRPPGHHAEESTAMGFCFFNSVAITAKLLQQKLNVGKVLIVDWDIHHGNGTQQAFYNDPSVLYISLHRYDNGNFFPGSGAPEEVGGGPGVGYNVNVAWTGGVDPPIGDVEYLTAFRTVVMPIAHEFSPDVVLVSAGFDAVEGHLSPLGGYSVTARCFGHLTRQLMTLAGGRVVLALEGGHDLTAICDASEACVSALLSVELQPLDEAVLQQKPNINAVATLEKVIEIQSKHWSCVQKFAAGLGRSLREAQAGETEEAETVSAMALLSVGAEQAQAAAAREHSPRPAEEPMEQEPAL
# Sequence of Histone deacetylase 3 (O15379 whole entry): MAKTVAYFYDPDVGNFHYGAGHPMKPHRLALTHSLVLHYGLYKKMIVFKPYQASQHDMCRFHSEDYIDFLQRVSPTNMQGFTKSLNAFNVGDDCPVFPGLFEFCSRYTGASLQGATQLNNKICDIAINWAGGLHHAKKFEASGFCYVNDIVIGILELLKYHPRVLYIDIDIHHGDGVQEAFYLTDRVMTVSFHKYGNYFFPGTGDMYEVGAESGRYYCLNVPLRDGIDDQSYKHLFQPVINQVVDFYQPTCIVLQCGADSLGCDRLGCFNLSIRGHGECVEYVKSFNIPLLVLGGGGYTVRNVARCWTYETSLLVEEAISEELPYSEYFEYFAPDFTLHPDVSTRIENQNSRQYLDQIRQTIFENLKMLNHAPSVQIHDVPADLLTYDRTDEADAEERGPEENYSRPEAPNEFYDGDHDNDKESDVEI
# Sequence of Histone deacetylase 4 (P56524 whole entry): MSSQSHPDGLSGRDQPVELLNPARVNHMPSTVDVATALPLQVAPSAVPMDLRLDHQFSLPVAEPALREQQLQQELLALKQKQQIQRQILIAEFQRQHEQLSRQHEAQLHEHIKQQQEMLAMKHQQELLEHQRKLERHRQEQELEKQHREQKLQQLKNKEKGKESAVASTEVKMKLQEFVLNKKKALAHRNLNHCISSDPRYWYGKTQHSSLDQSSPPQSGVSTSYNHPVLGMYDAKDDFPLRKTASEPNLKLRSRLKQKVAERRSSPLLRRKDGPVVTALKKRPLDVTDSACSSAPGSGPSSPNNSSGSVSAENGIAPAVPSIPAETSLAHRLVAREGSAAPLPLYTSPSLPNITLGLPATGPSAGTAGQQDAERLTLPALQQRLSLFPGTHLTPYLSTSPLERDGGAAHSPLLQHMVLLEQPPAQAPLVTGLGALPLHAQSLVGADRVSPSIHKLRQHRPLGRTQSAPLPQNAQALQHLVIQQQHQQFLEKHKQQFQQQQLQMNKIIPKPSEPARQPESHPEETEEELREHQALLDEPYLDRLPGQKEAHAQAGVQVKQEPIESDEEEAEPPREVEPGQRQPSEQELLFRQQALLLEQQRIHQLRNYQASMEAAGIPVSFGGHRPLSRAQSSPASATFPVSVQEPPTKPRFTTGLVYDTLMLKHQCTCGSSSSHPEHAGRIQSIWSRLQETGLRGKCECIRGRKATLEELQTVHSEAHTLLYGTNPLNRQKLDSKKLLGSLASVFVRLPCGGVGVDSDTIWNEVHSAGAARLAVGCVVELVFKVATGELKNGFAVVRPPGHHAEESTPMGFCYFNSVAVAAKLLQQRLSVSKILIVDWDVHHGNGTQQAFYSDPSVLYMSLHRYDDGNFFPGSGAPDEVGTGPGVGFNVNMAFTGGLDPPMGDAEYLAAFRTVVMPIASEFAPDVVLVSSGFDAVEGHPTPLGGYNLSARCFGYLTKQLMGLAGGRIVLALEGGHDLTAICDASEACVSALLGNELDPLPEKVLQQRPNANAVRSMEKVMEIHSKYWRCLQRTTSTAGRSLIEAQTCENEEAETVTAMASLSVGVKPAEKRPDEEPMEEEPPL
# Sequence of Histone deacetylase 1 (Q13547 whole entry): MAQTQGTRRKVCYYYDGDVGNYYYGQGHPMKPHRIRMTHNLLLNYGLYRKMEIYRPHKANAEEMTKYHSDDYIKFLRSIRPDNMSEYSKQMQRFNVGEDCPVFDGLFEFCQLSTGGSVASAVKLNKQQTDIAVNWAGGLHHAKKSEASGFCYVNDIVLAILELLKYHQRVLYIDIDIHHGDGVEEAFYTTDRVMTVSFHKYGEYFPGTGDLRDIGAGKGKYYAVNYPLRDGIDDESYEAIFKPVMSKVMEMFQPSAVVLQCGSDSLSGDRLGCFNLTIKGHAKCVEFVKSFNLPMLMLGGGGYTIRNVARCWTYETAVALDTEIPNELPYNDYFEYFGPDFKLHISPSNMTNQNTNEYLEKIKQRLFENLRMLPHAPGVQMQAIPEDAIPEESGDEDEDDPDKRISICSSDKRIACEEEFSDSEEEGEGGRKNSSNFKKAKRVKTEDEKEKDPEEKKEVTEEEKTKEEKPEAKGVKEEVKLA
SMILES,IC50 (Histone deacetylase 5) [µM],inhibition [1],IC50 (Histone deacetylase 8) [µM],IC50 (Histone deacetylase 9) [µM],inhibition (Mus musculus),IC50 (Histone deacetylase 4) [µM],IC50 (Histone deacetylase 7) [µM],inhibition [2],IC50 (Histone deacetylase 2) [µM],IC50 (Histone deacetylase 1) [µM],IC50 (Histone deacetylase 3) [µM],IC50 [3] [µM],Activity (Xenopus laevis [4]),Activity (Xenopus laevis [7]),Activity (Xenopus laevis [5]),Activity (Xenopus laevis [6]),Activity (Xenopus laevis [8])
O=C(O)CCCc1ccccc1,> 2000,Active,93,> 2000,inactive,> 2000,> 2000,inactive,–,–,–,–,–,–,–,–,–
CCCC(CCC)C(=O)O [VALPROIC ACID],> 2000,–,–,> 2000,inactive,> 2000,> 2000,inactive,–,39,–,> 2000,–,–,Toxic,Toxic,Toxic
CCCC(=O)O [BUTYRIC ACID],> 2000,–,15,> 2000,inactive,> 2000,> 2000,inactive,12,16,9,> 2000,–,–,–,–,–

# Now from value to molecule, other results behind:
IC50 (Histone deacetylase 5) [µM],inhibition [1],IC50 (Histone deacetylase 8) [µM],IC50 (Histone deacetylase 9) [µM],inhibition (Mus musculus),IC50 (Histone deacetylase 4) [µM],IC50 (Histone deacetylase 7) [µM],inhibition [2],IC50 (Histone deacetylase 2) [µM],IC50 (Histone deacetylase 1) [µM],IC50 (Histone deacetylase 3) [µM],IC50 [3] [µM],Activity (Xenopus laevis [4]),Activity (Xenopus laevis [7]),SMILES,Activity (Xenopus laevis [5]),Activity (Xenopus laevis [6]),Activity (Xenopus laevis [8])
360,–,26,> 2000,Active,> 2000,> 1000,Active,9,7,10,2,–,–,CCCC(=O)NO [BUTYRYLHYDROXAMIC ACID],–,–,–
37,Active,39,91,inactive,170,–,Active,680,560,340,16,inactive,Active,CCCC(CCC)C(=O)NO [VALPROPYLHYDROXAMIC ACID],Non-toxic,Non-toxic,Non-toxic
25,–,4,430,Active,140,–,Active,0.6,–,–,0.5,–,–,O=C(CCCc1ccccc1)NO [PHENYLBUTYRYLHYDROXAMIC ACID],–,–,–
